Source: ChEMBL document CHEMBL5390324, “Synthesis of 9-Cinnamyl-9H-purine Derivatives as Novel TLR4/MyD88/NF-κB Pathway Inhibitors for Anti-inflammatory Effects” (ACS Med Chem Lett, 2023)
pIC50: −log10 of the molar value. Activity calls are given as the source filed them. The calls are words filed in the database; no cut-off is given here.

Each molecule was assayed on RAW264.7 (assay: Antiinflammatory activity in mouse RAW264.7 cells assessed as inhibition of LPS-stimulated nitric oxide production at 20 uM preincubated for 2 hrs followed by LPS stimulation for 24 hrs by Griess reagent based assay relative to control). Conditions: time 26 hrs.
Format: functional
Procedure, shortened: (§1)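 RAW264.7 cells pretreated 2 h with compound, then LPS (500 ng/mL) 24 h. Nitrite in culture supernatant measured with Griess reagent (1% sulfanilamide in 5% H3PO4, 0.1% N-(1-naphthyl)ethylenediamine dihydrochloride). Inhibition % as mean ± SEM of triplicates; negative values denote enhancement of NO.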

| SMILES | inhibition at 20 µM [%] |
| --- | --- |
| Cc1ccc(/C=C/Cn2cnc3c(F)nc(F)nc32)cc1 | 12.1 |
| Cc1ccc(/C=C/Cn2cnc3c(Cl)nc(Cl)nc32)cc1 | 60.4 |
| Oc1ccc(/C=C/c2cc(O)cc(O)c2)cc1 [RESVERATROL] | 38.6 |
| CNc1nc(Cl)nc2c1ncn2C/C=C/c1ccc(C)cc1 | 34.6 |
| Cc1ccc(/C=C/Cn2cnc3c(Cl)nc(F)nc32)cc1 | 60.5 |
| CNc1ncnc2c1ncn2C/C=C/c1ccc(C)cc1 | -15.7 |
| Nc1nc(Cl)nc2c1ncn2CC1CC1c1ccc(F)cc1 (stereo unspecified) | 1.56 |
| Fc1ccc(/C=C/Cn2cnc3c(Cl)nc(Cl)nc32)cc1 | 40.5 |
| Fc1ccc(C2CC2Cn2cnc3c(Cl)nc(Cl)nc32)cc1 (stereo unspecified) | 17.1 |
| CNc1ncnc2c1ncn2C/C=C/c1ccccc1 | 33.4 |
| Clc1ncnc2c1ncn2C/C=C/c1ccccc1 | 14.8 |
| Cc1ccc(/C=C/Cn2cnc3c(Cl)ncnc32)cc1 | 12.1 |
| Nc1nc(Cl)nc2c1ncn2C/C=C/c1ccc(F)cc1 | 24.1 |
| Cc1ccc(/C=C/Cn2cnc3c(NO)nc(Cl)nc32)cc1 | 40.9 |

These molecules were tested on RAW264.7 (assay: Antiinflammatory activity in LPS-stimulated mouse RAW264.7 cells assessed as inhibition in TNF-alpha level at 3 to 30 uM preincubated for 2 hrs followed by LPS stimulation for 24 hrs by ELISA). Conditions: dose 3-30 µM, time 26.0 hrs.
Format: functional, cell-based
Procedure, shortened: (§2)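 RAW264.7 macrophages pretreated 2 h with compound, or Bay11-7082 as positive control, then LPS (500 ng/mL) for 24 h. IL-6, IL-1β and TNF-α in supernatants quantified by ELISA. Mean ± SEM.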

| SMILES | inhibition |
| --- | --- |
| Cc1ccc(/C=C/Cn2cnc3c(Cl)nc(Cl)nc32)cc1 | Active |

What follows are molecules tested on RAW264.7 (assay: Antiinflammatory activity in LPS-stimulated mouse RAW264.7 cells assessed as reduction in iNOS level at 10 to 30 uM preincubated for 2 hrs followed by LPS stimulation for 20 hrs by Western blot analysis). Conditions: dose 10-30 µM, time 22.0 hrs.
Format: functional, cell-based
Procedure, shortened: (§3)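 RAW264.7 cells pretreated 2 h with compound, then LPS (200 ng/mL) for 20 h. iNOS and COX-2 protein assessed by Western blot.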

| SMILES | Activity |
| --- | --- |
| Cc1ccc(/C=C/Cn2cnc3c(Cl)nc(Cl)nc32)cc1 | Active |

Each molecule was assayed on RAW264.7 (assay: Antiinflammatory activity in mouse RAW264.7 cells assessed as inhibition of NF-kappaB translocation from cytosol to nucleus at 30 uM preincubated for 2 hrs followed by LPS stimulation for 2 hrs by immunofluorescence staining analysis). Conditions: time 4.0 hrs.
Format: functional, cell-based
Procedure, shortened: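 RAW264.7 cells in glass chamber wells overnight, treated 2 h with compound (30 μM) or Bay (20 μM), then LPS for 2 h. Immunostained for NF-κB p65 with Alexa Fluor 488 secondary; nuclei counterstained with DAPI in antifade medium; fluorescence imaging.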

| SMILES | inhibition |
| --- | --- |
| Cc1ccc(/C=C/Cn2cnc3c(Cl)nc(Cl)nc32)cc1 | Active |

These molecules were tested on RAW264.7 (assay: Cytotoxicity against mouse RAW264.7 cells at 3 to 30 uM by MTS assay). Conditions: raw264.7, 30 µM, dose 3-30 µM.
Format: toxicity, cell-based
Procedure, shortened: (§4)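 MTS viability assay in RAW264.7 and 293T cells at 3, 10 and 30 μM.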

| SMILES | Activity |
| --- | --- |
| Cc1ccc(/C=C/Cn2cnc3c(Cl)nc(Cl)nc32)cc1 | Non-Toxic |
| Oc1ccc(/C=C/c2cc(O)cc(O)c2)cc1 [RESVERATROL] | Non-Toxic |

Species: Mus musculus
Assay: Antiinflammatory activity in DNCB-stimulated atopic dermatitis BALB/c mouse model assessed as reduction in skin lesion at 0.5 % pretreated for 30 mins followed by DNCB re-treatment measured after 3 hrs
Format: functional, organism-based
Conditions: time 3.5 hrs
Procedure, shortened: (§5)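 DNCB-induced atopic dermatitis model in mouse ears, lesions peaking day 7 after sensitization; test agent applied at 0.5%. Ear thickness measured daily with a digimatic micrometer; ear lesions photographed. Ear specimens H&E-stained and examined microscopically for epidermal and dermal thickness and inflammatory cell infiltration. Mean ± SEM.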

| SMILES | Activity |
| --- | --- |
| Cc1ccc(/C=C/Cn2cnc3c(Cl)nc(Cl)nc32)cc1 | Active |

These molecules were tested on RAW264.7 (assay: Antiinflammatory activity in mouse RAW264.7 cells assessed as inhibition of LPS-stimulated nitric oxide production at 10 uM preincubated for 2 hrs followed by LPS stimulation for 24 hrs by Griess reagent based assay relative to control). Conditions: time 26 hrs.
Format: functional
Procedure, shortened: as §1

| SMILES | inhibition at 10 µM [%] |
| --- | --- |
| Cc1ccc(/C=C/Cn2cnc3c(F)nc(F)nc32)cc1 | 5.88 |
| Cc1ccc(/C=C/Cn2cnc3c(Cl)nc(Cl)nc32)cc1 | 31.9 |
| Oc1ccc(/C=C/c2cc(O)cc(O)c2)cc1 [RESVERATROL] | 26.6 |
| CNc1nc(Cl)nc2c1ncn2C/C=C/c1ccc(C)cc1 | 28.4 |
| Cc1ccc(/C=C/Cn2cnc3c(Cl)nc(F)nc32)cc1 | 31.1 |
| CNc1ncnc2c1ncn2C/C=C/c1ccc(C)cc1 | -7 |
| Nc1nc(Cl)nc2c1ncn2CC1CC1c1ccc(F)cc1 (stereo unspecified) | -6.22 |
| Fc1ccc(/C=C/Cn2cnc3c(Cl)nc(Cl)nc32)cc1 | 29.3 |
| Fc1ccc(C2CC2Cn2cnc3c(Cl)nc(Cl)nc32)cc1 (stereo unspecified) | 4.11 |
| CNc1ncnc2c1ncn2C/C=C/c1ccccc1 | 19.3 |
| Clc1ncnc2c1ncn2C/C=C/c1ccccc1 | 15.1 |
| Cc1ccc(/C=C/Cn2cnc3c(Cl)ncnc32)cc1 | 13.5 |
| Nc1nc(Cl)nc2c1ncn2C/C=C/c1ccc(F)cc1 | 13.9 |
| Cc1ccc(/C=C/Cn2cnc3c(NO)nc(Cl)nc32)cc1 | 36.8 |

Species: Mus musculus
Assay: Antiinflammatory activity in DNCB-stimulated atopic dermatitis BALB/c mouse model assessed as reduction in epidermal thickness of ear at 0.5 % pretreated for 30 mins followed by DNCB re-treatment measured after 3 hrs by H and E staining based microscopic analysis
Format: functional, organism-based
Conditions: time 3.5 hrs
Procedure, shortened: as §5

| SMILES | Activity |
| --- | --- |
| Cc1ccc(/C=C/Cn2cnc3c(Cl)nc(Cl)nc32)cc1 | Active |

What follows are molecules tested on HEK-293T (assay: Antiinflammatory activity in HEK293T cells transfected with NF-kappaB (unknown origin) assessed as inhibition in NF-kB transcription at 3 to 30 uM preincubated for 2 hrs followed by PMA stimulation for 24 hrs by SEAP reporter gene based Quanti-blue assay). Conditions: Homo sapiens, dose 3-30 µM, time 26.0 hrs.
Format: functional, cell-based
Procedure, shortened: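 293T cells on poly-D-lysine-coated wells transfected overnight with pNF-κB-SEAP. Treated with compound for 2 h, then PMA (50 ng/mL) for 24 h. Bay 11-7082 (20 μM) served as NF-κB inhibitor control. SEAP activity read with QUANTI-Blue. Mean ± SEM.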

| SMILES | inhibition |
| --- | --- |
| Cc1ccc(/C=C/Cn2cnc3c(Cl)nc(Cl)nc32)cc1 | Active |

What follows are molecules tested on RAW264.7 (assay: Antiinflammatory activity in mouse RAW264.7 cells assessed as inhibition of LPS-stimulated nitric oxide production preincubated for 2 hrs followed by LPS stimulation for 24 hrs by Griess reagent based assay). Conditions: not given.
Format: functional, cell-based
Procedure, shortened: as §1

| pIC50 | SMILES |
| --- | --- |
| 5.19 | Cc1ccc(/C=C/Cn2cnc3c(Cl)nc(Cl)nc32)cc1 |
| 4.58 | Oc1ccc(/C=C/c2cc(O)cc(O)c2)cc1 [RESVERATROL] |

Same assay, conditions: time 26.0 hrs

| SMILES | inhibition |
| --- | --- |
| CNc1ncnc2c1ncn2C/C=C/c1ccc(C)cc1 | inactive |
| Nc1nc(Cl)nc2c1ncn2CC1CC1c1ccc(F)cc1 (stereo unspecified) | inactive |

Each molecule was assayed against TLR4-MyD88 (Mus musculus) (UniProt Q9QUK6+P22366) (assay: Inhibition of TLR4-MyD88 interaction in mouse RAW264.7 cells at 30 uM preincubated for 2 hrs followed by LPS stimulation for 24 hrs by co-immunoprecipitation analysis). Conditions: time 26.0 hrs.
Sequence of TLR4-MyD88 (Mus musculus) (P22366 whole entry, looked up): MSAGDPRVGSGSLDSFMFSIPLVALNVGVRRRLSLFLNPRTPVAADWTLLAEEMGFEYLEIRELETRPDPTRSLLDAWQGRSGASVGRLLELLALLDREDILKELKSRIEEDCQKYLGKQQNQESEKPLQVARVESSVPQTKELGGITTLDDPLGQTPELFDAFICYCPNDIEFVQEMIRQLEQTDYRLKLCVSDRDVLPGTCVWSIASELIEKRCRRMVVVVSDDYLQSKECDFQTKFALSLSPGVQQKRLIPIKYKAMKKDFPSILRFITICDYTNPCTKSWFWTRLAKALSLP
Sequence of TLR4-MyD88 (Mus musculus) (Q9QUK6 whole entry, looked up): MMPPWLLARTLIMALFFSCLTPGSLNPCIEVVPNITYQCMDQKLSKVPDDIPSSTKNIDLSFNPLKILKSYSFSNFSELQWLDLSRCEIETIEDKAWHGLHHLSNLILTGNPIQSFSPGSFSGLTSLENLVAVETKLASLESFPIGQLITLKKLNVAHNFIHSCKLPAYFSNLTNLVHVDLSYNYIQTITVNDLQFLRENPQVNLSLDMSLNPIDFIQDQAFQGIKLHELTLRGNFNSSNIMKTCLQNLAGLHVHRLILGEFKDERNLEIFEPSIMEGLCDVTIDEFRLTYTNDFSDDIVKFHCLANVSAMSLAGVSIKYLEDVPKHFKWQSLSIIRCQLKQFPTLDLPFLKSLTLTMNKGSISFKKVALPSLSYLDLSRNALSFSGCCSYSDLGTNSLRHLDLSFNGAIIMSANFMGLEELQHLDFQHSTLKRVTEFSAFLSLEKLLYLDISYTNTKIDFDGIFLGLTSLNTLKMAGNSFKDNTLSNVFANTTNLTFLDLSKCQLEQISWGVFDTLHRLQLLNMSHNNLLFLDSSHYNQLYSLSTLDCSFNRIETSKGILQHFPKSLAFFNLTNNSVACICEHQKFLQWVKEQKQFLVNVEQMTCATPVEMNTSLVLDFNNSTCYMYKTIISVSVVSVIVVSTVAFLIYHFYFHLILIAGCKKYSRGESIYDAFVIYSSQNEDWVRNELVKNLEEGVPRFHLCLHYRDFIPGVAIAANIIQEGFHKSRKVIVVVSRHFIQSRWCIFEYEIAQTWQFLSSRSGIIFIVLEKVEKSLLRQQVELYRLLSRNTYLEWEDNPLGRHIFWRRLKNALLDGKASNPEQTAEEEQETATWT
Format: cell-based
Procedure, shortened: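 RAW264.7 cells treated with compound at 30 μM for 2 h, then LPS (500 ng/mL) for 24 h. Lysates immunoprecipitated with MyD88- or TLR4-specific antibodies on protein A/G agarose beads; immunocomplexes probed by Western blot for TLR4 or MyD88.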

| inhibition | SMILES |
| --- | --- |
| Active | Cc1ccc(/C=C/Cn2cnc3c(Cl)nc(Cl)nc32)cc1 |

These molecules were tested on RAW264.7 (assay: Antiinflammatory activity in LPS-stimulated mouse RAW264.7 cells assessed as inhibition in IL-1beta level at 3 to 30 uM preincubated for 2 hrs followed by LPS stimulation for 24 hrs by ELISA). Conditions: dose 3-30 µM, time 26.0 hrs.
Format: functional, cell-based
Procedure, shortened: as §2

| SMILES | inhibition |
| --- | --- |
| Cc1ccc(/C=C/Cn2cnc3c(Cl)nc(Cl)nc32)cc1 | Active |

Species: Mus musculus
Assay: Antiinflammatory activity in DNCB-stimulated atopic dermatitis BALB/c mouse model assessed as reduction in dermal thickness of ear at 0.5 % pretreated for 30 mins followed by DNCB re-treatment measured after 3 hrs by H and E staining based microscopic analysis
Format: functional, organism-based
Conditions: time 3.5 hrs
Procedure, shortened: as §5

| SMILES | Activity |
| --- | --- |
| Cc1ccc(/C=C/Cn2cnc3c(Cl)nc(Cl)nc32)cc1 | Active |

Species: Mus musculus
Assay: Antiinflammatory activity in DNCB-stimulated atopic dermatitis BALB/c mouse model assessed as reduction in infiltration of inflammatory cells of ear at 0.5 % pretreated for 30 mins followed by DNCB re-treatment measured after 3 hrs by H and E staining based microscopic analysis
Format: functional, organism-based
Conditions: time 3.5 hrs
Procedure, shortened: as §5

| SMILES | Activity |
| --- | --- |
| Cc1ccc(/C=C/Cn2cnc3c(Cl)nc(Cl)nc32)cc1 | Active |

Each molecule was assayed on RAW264.7 (assay: Antiinflammatory activity in LPS-stimulated mouse RAW264.7 cells assessed as inhibition in IL-6 level at 3 to 30 uM preincubated for 2 hrs followed by LPS stimulation for 24 hrs by ELISA). Conditions: dose 3-30 µM, time 26.0 hrs.
Format: functional, cell-based
Procedure, shortened: as §2

| SMILES | inhibition |
| --- | --- |
| Cc1ccc(/C=C/Cn2cnc3c(Cl)nc(Cl)nc32)cc1 | Active |

These molecules were tested on HEK-293T (assay: Cytotoxicity against HEK293T cells at 3 to 30 uM by MTS assay). Conditions: human, dose 3-30 µM.
Format: toxicity, cell-based
Procedure, shortened: as §4

| SMILES | Activity |
| --- | --- |
| Cc1ccc(/C=C/Cn2cnc3c(Cl)nc(Cl)nc32)cc1 | Non-Toxic |
| Oc1ccc(/C=C/c2cc(O)cc(O)c2)cc1 [RESVERATROL] | Non-Toxic |

The molecules below were run on RAW264.7 (assay: Antiinflammatory activity in mouse RAW264.7 cells assessed as inhibition of nitric oxide production incubated for 2 hrs by Griess reagent based assay). Conditions: not given.
Format: functional, cell-based
Procedure, shortened: as §1

| SMILES | inhibition |
| --- | --- |
| CNc1ncnc2c1ncn2C/C=C/c1ccc(C)cc1 | inactive |
| Nc1nc(Cl)nc2c1ncn2CC1CC1c1ccc(F)cc1 (stereo unspecified) | inactive |

What follows are molecules tested on RAW264.7 (assay: Antiinflammatory activity in LPS-stimulated mouse RAW264.7 cells assessed as reduction in COX-2 level at 10 to 30 uM preincubated for 2 hrs followed by LPS stimulation for 20 hrs by Western blot analysis). Conditions: dose 10-30 µM, time 22.0 hrs.
Format: functional, cell-based
Procedure, shortened: as §3

| SMILES | Activity |
| --- | --- |
| Cc1ccc(/C=C/Cn2cnc3c(Cl)nc(Cl)nc32)cc1 | Active |

Species: Mus musculus
Assay: Antiinflammatory activity in DNCB-stimulated atopic dermatitis BALB/c mouse model assessed as reduction in ear swelling at 0.5 % pretreated for 30 mins followed by DNCB re-treatment measured after 3 hrs
Format: functional, organism-based
Conditions: time 3.5 hrs
Procedure, shortened: as §5

| SMILES | Activity |
| --- | --- |
| Cc1ccc(/C=C/Cn2cnc3c(Cl)nc(Cl)nc32)cc1 | Active |
